A selection: hits, their analogues and other compounds. The true share with any hit is near 3.2%.
DAX1 inh-1: inhibits human nuclear receptor DAX1; AID 504766; HEK293 Gal4-DAX1 luciferase reporter, luminescence; P51843; inhibition, % at 6.75 µM; actives 0.99% (n = 340,000);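 active means inhibition above the mean over all tested compounds plus 3 SD, cut at about 4.2% in these data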;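 further: 0% = DAX1-transfected cells with DMSO and 100% = empty-vector control cells with DMSO; inhibition shows as a rise in luminescence from relieved DAX1 repression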
NR2E3 ag-1: human photoreceptor-specific nuclear receptor agonism; AID 602229; actives 0.35% (n = 360,000); Q9Y5X4; inhibition of corepressor binding, % at 3.98 µM; CHO-S Gal4-NCOR/VP16-NR2E3 two-hybrid, luciferase;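 active means inhibition above the mean of all tested compounds plus 3 SD, cut at about 70% in these data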;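 further: 0% = DMSO with NR2E3 transfected cells and 100% = cells lacking NR2E3 construct; higher means lower luciferase signal from less NR2E3 corepressor binding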
NR2E3 ag-2: NR2E3 (human) agonism. GST-NR2E3/biotin-RetCOR TR-FRET, 1536-well. inhibition of corepressor binding, % at 4.78 µM. actives 0.12% (n = 320,000). AID 2300;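 active means percent inhibition above the cutoff of mean plus 3 SD of all tested compounds, set per screening campaign, cut at about 20% in these data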;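 further: 0% = DMSO wells and 100% = biotin wells as full block of FRET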
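System: GST-tagged NR2E3 plus biotinylated RetCOR corepressor; Amount: 1.35 nM GST-tagged NR2E3 final; Dosing: single nominal compound dose of 4.8 µM; Schedule: 5 h incubation at 4 °C; Technique: TR-FRET with europium anti-GST and streptavidin-D2, 340 nm excitation; Controls: biotin wells as high control, 0.6% DMSO wells as low control.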
SMARCA2 act: SMARCA2 function activation, primary screen; MG213 cells, MMTV-luciferase reporter, dexamethasone, overnight; activation, % at 9.1 µM; actives 1% (n = 370,000); AID 652017; in the data active means activation above about 7.8%;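 further: 0% = vehicle wells and 100% = reference activator wells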
DAX1 inh-2: inhibitors of DAX1 repression of SF-1 activated StAR promoter | HEK293T StAR-luciferase reporter, SF-1/DAX-1 repression relief | inhibition, % at 6.8 µM | actives 1.1% (n = 370,000) | AID 652010;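 active means inhibition above the mean over all tested compounds plus 3 SD, cut at about 3.6% in these data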;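 further: 0% = DAX-1 cells with DMSO and 100% = cells lacking DAX-1 with DMSO; higher inhibition means more luminescence from relief of DAX-1 repression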
GASC-1 inh: blocks human GASC-1 demethylase activity. AID 2099. actives 0.069% (n = 330,000). inhibition, % at 2.35 µM. GST-JMJD2C(1-420) H3K9me3 demethylation, DELFIA europium. Q9H3R0;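 active means more than half of a compound's replicate wells show inhibition beyond 50%, single wells judged on their own value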;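 further: signal counts dimethyl H3K9 product captured on neutravidin plate; 0% = median of DMSO wells and 100% = 0.3 times that DMSO median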
Target sequence (Q9H3R0 1-420 limits assumed): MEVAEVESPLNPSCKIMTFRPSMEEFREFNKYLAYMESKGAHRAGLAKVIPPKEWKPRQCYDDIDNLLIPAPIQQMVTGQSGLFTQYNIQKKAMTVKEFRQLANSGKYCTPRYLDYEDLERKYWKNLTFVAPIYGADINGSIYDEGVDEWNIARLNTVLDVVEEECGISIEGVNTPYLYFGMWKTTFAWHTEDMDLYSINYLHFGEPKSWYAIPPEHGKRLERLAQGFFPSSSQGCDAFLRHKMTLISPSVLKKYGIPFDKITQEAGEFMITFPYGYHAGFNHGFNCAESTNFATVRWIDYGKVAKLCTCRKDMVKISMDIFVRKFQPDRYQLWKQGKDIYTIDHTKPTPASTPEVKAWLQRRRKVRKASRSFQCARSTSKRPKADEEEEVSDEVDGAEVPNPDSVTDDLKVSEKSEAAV
SMARCA2 conf: SMARCA2 activation, confirmation screen; shares compounds with SMARCA2 act; MG213 cells, MMTV-luciferase with dexamethasone, luminescence, overnight; MG213 cells expressing E1A, Rb sequestered; DMSO wells 0%, reference activator 100%; activation, % at 9.1 µM; actives 30% (n = 3,500); AID 652260;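 active means activation above its plate's cutoff, the mean activation of tested wells plus 3 SD, cut at about 7.9% in these data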
GAL4-VP16 Luc: activates GAL4-VP16 luciferase, flagging SMARCA2 activator hits. shares compounds with SMARCA2 act. HEK293 GAL4-VP16 pG5luc reporter, luciferase luminescence; scaled: DMSO wells 0%, SAHA wells 100%. activation, % at 9.1 µM. actives 41% (n = 3,500). AID 686939;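 active means activation above the solvent-only control well mean plus 3 SD, averaged across control plates, cut at about 5.2% in these data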
* hit, by the source's call; . = no result shown.

SMILES	DAX1 inh-1	NR2E3 ag-1	NR2E3 ag-2	SMARCA2 act	DAX1 inh-2	GASC-1 inh	SMARCA2 conf	GAL4-VP16 Luc
O=C(NCc1cccc(Cl)c1)c1ccc(-c2cccnc2)c2ccoc12	.	-50	.	0	0	.	.	.
O=S1(=O)CC(N2CCCCC2)CN1Cc1cn(Cc2ccc(F)cc2)nn1 (stereo not drawn)	.	11	.	-3	2	.	.	.
CC[C@@]1(c2ccc(C)cc2)C(=O)N(C(=O)OC(C)C)N1C(=O)OC(C)C	.	.	.	-4	-2	.	.	.
CCN(CC)S(=O)(=O)c1ccc(NC(=O)CCC2CCCCC2)cc1	-2	0	1	9.4*	0	2	5	1
CC(=O)Nc1ccc(C)cc1	0	-12	3	3	1	11	.	.
Cc1ccsc1/C=N/NC(=O)c1ccc2c(c1)OCCO2	-1	-133	-1	1	2	-2	.	.
C[C@@H]1COc2cc(Br)ccc2S(=O)(=O)N1Cc1cn(Cc2ccccc2)nn1	.	.	.	-1	-1	.	.	.
COc1cc(C(=O)NC2CCCCN(Cc3cccc(Cl)c3)C2=O)cc(OC)c1OC (stereo not drawn)	.	.	.	-2	-1	.	.	.
Cc1cc(C(=O)CSc2nnc(N)s2)c(C)n1Cc1ccco1	1	-68	-1	12*	3	-6	5	5
COc1cccc(N(CC(=O)N2CCN(C)CC2)S(=O)(=O)c2ccccc2)c1	-1	-15	-3	8.6*	0	-1	-3	-1
CCCN(CC(=O)Nc1ccccc1C)C(=O)c1ccc(C)c(S(=O)(=O)N2CCCCC2)c1	-1	9	1	-2	0	5	.	.
O=C(Nc1ccc(Cl)cn1)c1ccc([N+](=O)[O-])o1	-2	-4	.	11*	-2	-5	14*	4
Cc1ccc(-c2nc(-c3ccncc3)no2)cc1	3	-88	.	4	1	-1	.	.
Cc1nnc2c(N(C)S(=O)(=O)c3ccccc3)nc3ccccc3n12	0	4	5	8.2*	1	15	9.0*	3
O=S(=O)(c1cccs1)N1CCC(c2cn3ccccc3n2)CC1	.	.	.	1	0	.	.	.
c1coc(-c2nnc(-c3ccc4c(c3)OCO4)o2)c1	.	.	.	10*	3.7*	.	8.4*	11*
Cc1[nH]c2ccccc2c1/C=N\NC(=O)CNc1ccc2c(c1)OCO2	0	2	0	-2	1	4	.	.
Oc1cccc(Nc2nc(O)c(/C=C3\C=Nc4ccccc43)s2)c1	-1	-97	4	11*	1	6	15*	6.5*
CC1=NN(C(N)=S)C(=O)C1N=Nc1ccccc1O (stereo not drawn)	-1	19	9	2	-1	15	.	.
CCN(CC)c1ccc(C=C2C(=O)OC(c3ccccc3)OC2=O)cc1 (stereo not drawn)	2	10	0	-1	-1	-4	.	.
CC(C)CN1C[C@@H]2CSCCS(=O)(=O)N2C1=O	.	.	.	-2	-2	.	.	.
CCN1CCc2c(sc(NC(=S)NC(=O)c3ccco3)c2C(N)=O)C1	.	-46	-2	9.8*	0	2	0	3
Cc1nc(SC(C(N)=O)c2ccccc2)c(C#N)c(C)c1C (stereo not drawn)	.	-5	-1	8.3*	0	5	3	2
CCCCCn1nnnc1C1(C)CCSCC(=O)N1Cc1ccco1 (stereo not drawn)	.	.	.	8.4*	0	.	-1	-1
Cc1occc1-c1nnc(SCC(=O)N2CCN(c3ncccn3)CC2)n1-c1ccccc1	.	.	.	0	-1	.	.	.

Screens: PubChem, several laboratories
